From paper PMC11626521 (RSC Advances, 2024)

How the values were obtained:
Assay in all cases: anti-proliferation assay
[1] = test system: GES-1; format: cell-based; conditions: read-out: IC50 GES-1; normal human gastric mucosa cell line, 72 h treatment, CCK8
Method in brief: (§1)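 Seeding was 4000 cells per well, with overnight adherence. Media: HGC-27 and GES-1 in RPMI 1640; HT-29 and HCT-116 in McCoy's 5A; HeLa in DMEM; all with 10% FBS and 1% penicillin–streptomycin, 37 °C, 5% CO2. Test compounds ran 0–500 μM in 3-fold dilutions for 72 h. Read-out was CCK8 (0.5 mM WST-8, 10 μM PMS) for 0.5–2 h, absorbance 450 nm, IC50 from viability. SI = IC50(GES-1)/IC50(HGC-27).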

[2] = test system: HT-29; format: cell-based, human; conditions: read-out: IC50 HT-29; 72 h treatment, CCK8
Method in brief: as §1

[3] = test system: HCT-116; format: cell-based, human; conditions: read-out: IC50 HCT-116; 72 h treatment, CCK8
Method in brief: as §1

[4] = test system: HGC-27; format: cell-based, human
Method in brief: as §1

[5] = test system: HeLa; format: cell-based, human; conditions: read-out: IC50 HeLa; 72 h treatment, CCK8
Method in brief: as §1

SMILES: O=c1[nH]cc(F)c(=O)[nH]1 [5-FU]
- IC50 [1]: 4.03 ± 0.19 µM
- IC50 [2]: 4.6 ± 0.55 µM
- IC50 [3]: 3.32 ± 0.3 µM
- SI (GES-1/HGC-27) ([4]; SI = IC50 (GES-1)/IC50 (HGC-27)): 0.85
- IC50 ([4]; read-out: IC50 HGC-27, 72 h treatment, CCK8): 4.75 ± 0.18 µM
- IC50 [5]: 3.43 ± 0.33 µM
